Source: ChEMBL document CHEMBL1154729, “Discovery of novel antitubercular 2,10-dihydro-4aH-chromeno[3,2-c]pyridin-3-yl derivatives” (Eur J Med Chem, 2010)
≈ marks a conversion by molar mass, not a printed value.

Assays:
[1] = test system: Mycobacterium tuberculosis; experiment: Antimycobacterial activity against Mycobacterium tuberculosis H37Rv by agar dilution method; format: functional
In short: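 Agar dilution MIC on Middlebrook 7H11 agar supplemented with OADC, following NCCLS-like procedure; determined in duplicate.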

Vero = experiment: Cytotoxicity against african green monkey Vero cells after 72 hrs by MTT assay; format: cell-based; conditions: Chlorocebus sabaeus
In short: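 Vero monkey kidney cells exposed to compounds by serial double dilution up to 62.5 µg/mL for 72 h. Viability read from cellular MTT conversion to formazan (Cell Titer 96 non-radioactive proliferation assay); IC50 reported.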

[2] = Selectivity index, ratio of IC50 for african green monkey Vero cells to MIC for Mycobacterium tuberculosis H37Rv; format: functional
[3] = test system: Mycobacterium tuberculosis; experiment: Antimycobacterial activity against Mycobacterium tuberculosis ATCC 35801 infected in CD1 mouse assessed as bacterial load in lungs at 25 mg/kg, ip administered 10 days postinfection for 10 days measured after 35 days of infection (Rvb=7.99 +/- 0.16 log CFU); format: functional; conditions: route intraperitoneal
[4] = test system: Mycobacterium tuberculosis; experiment: Antimycobacterial activity against Mycobacterium tuberculosis ATCC 35801 infected in CD1 mouse assessed as bacterial load in spleen at 25 mg/kg, ip administered 10 days postinfection for 10 days measured after 35 days of infection (Rvb=9.02 +/- 0.21 log CFU); format: functional; conditions: route intraperitoneal

| SMILES | MIC [1] | IC50 (Vero) | Selectivity Index [2] | log10cfu [3] | log10cfu [4] |
| --- | --- | --- | --- | --- | --- |
| Cc1ccc2ccc(C(=O)NCC3=C[C@@H]4Oc5ccccc5C(=O)C4=CN3c3ncccc3C)cc2c1 | 0.41 µM (≈ 0.2 µg/mL) | > 128 µM | – | – | – |
| Cc1cccnc1N1C=C2C(=O)c3ccccc3O[C@H]2C=C1CNC(=O)c1cccc(Cl)c1 | 1.7 µM (≈ 0.778 µg/mL) | > 136 µM | – | – | – |
| Cc1ccc(C(=O)NCC2=C[C@@H]3Oc4ccccc4C(=O)C3=CN2c2ncc(Br)cc2Br)cc1 | 5.38 µM (≈ 3.13 µg/mL) | – | – | – | – |
| Cc1cccnc1N1C=C2C(=O)c3ccccc3O[C@H]2C=C1CNC(=O)c1ccc(Cl)cc1 | 1.7 µM (≈ 0.778 µg/mL) | 136 µM | – | – | – |
| O=C(NCC1=C[C@@H]2Oc3ccccc3C(=O)C2=CN1c1ncc(Br)cc1Br)c1ccc(Cl)cc1 | 2.95 µM (≈ 1.77 µg/mL) | > 104 µM | – | – | – |
| O=C(COc1ccccc1)NCC1=C[C@@H]2Oc3ccccc3C(=O)C2=CN1c1ncc(Br)cc1Br | 10.5 µM (≈ 6.25 µg/mL) | – | – | – | – |
| Cc1ccc(C(=O)NCC2=C[C@@H]3Oc4ccccc4C(=O)C3=CN2c2ncccc2C)cc1 | 1.78 µM (≈ 0.779 µg/mL) | > 143 µM | – | – | – |
| O=C(NCC1=C[C@@H]2Oc3ccccc3C(=O)C2=CN1c1ncc(Br)cc1Br)c1ccc(F)cc1 | 10.7 µM (≈ 6.24 µg/mL) | – | – | – | – |
| Cc1cccnc1N1C=C2C(=O)c3ccccc3O[C@H]2C=C1CNC(=O)COc1ccccc1 | 13.8 µM (≈ 6.25 µg/mL) | – | – | – | – |
| O=C(NCC1=C[C@@H]2Oc3ccccc3C(=O)C2=CN1c1ncc(Br)cc1Br)c1ccc2ccccc2c1 | 2.52 µM (≈ 1.56 µg/mL) | 101 µM | – | – | – |
| O=C(NCC1=C[C@@H]2Oc3ccccc3C(=O)C2=CN1c1ncc(Br)cc1Br)c1ccccc1 | 11 µM (≈ 6.25 µg/mL) | – | – | – | – |
| Cc1ccc2ccc(C(=O)NCC3=C[C@@H]4Oc5ccccc5C(=O)C4=CN3c3ncc(Br)cc3Br)cc2c1 | 1.23 µM (≈ 0.777 µg/mL) | 99 µM | – | – | – |
| CCc1ccc(C(=O)NCC2=C[C@@H]3Oc4ccccc4C(=O)C3=CN2c2ncccc2C)cc1 | 0.22 µM (≈ 0.0993 µg/mL) | > 138 µM | 629 | 6.88 | 6.08 |
| CCc1ccc(C(=O)NCC2=C[C@@H]3Oc4ccccc4C(=O)C3=CN2c2ncc(Br)cc2Br)cc1 | 2.6 µM (≈ 1.55 µg/mL) | 105 µM | – | – | – |
| O=C(NCC1=C[C@@H]2Oc3ccccc3C(=O)C2=CN1c1ncc(Br)cc1Br)c1cccc(Cl)c1 | 5.2 µM (≈ 3.13 µg/mL) | 104 µM | – | – | – |
| Cc1cccnc1N1C=C2C(=O)c3ccccc3O[C@H]2C=C1CNC(=O)c1ccc2ccccc2c1 | 0.84 µM (≈ 0.398 µg/mL) | 142 µM | – | – | – |
| O=C(NCC1=C[C@@H]2Oc3ccccc3C(=O)C2=CN1c1ncc(Br)cc1Br)c1ccc(Cl)c(Cl)c1 | 9.82 µM (≈ 6.25 µg/mL) | 50.7 µM | – | – | – |
| COc1ccc(C(=O)NCC2=C[C@@H]3Oc4ccccc4C(=O)C3=CN2c2ncc(Br)cc2Br)cc1 | 10.5 µM (≈ 6.25 µg/mL) | – | – | – | – |
| COc1ccc(C(=O)NCC2=C[C@@H]3Oc4ccccc4C(=O)C3=CN2c2ncccc2C)cc1 | 1.72 µM (≈ 0.78 µg/mL) | > 138 µM | – | – | – |
| Cc1cccnc1N1C=C2C(=O)c3ccccc3O[C@H]2C=C1CNC(=O)c1ccc(F)cc1 | 7.09 µM (≈ 3.13 µg/mL) | > 142 µM | – | – | – |
| Cc1cccnc1N1C=C2C(=O)c3ccccc3O[C@H]2C=C1CNC(=O)c1ccccc1 | 7.36 µM (≈ 3.12 µg/mL) | > 148 µM | – | – | – |
| CC[C@@H](CO)NCCN[C@@H](CC)CO [ETHAMBUTOL] | 7.63 µM (≈ 1.56 µg/mL) | > 306 µM | – | – | – |
| NNC(=O)c1ccncc1 [ISONIAZID] | 0.36 µM (≈ 0.0494 µg/mL) | > 456 µM | – | 5.86 | 4.71 |
| CC1COc2c(N3CCN(C)CC3)c(F)cc3c(=O)c(C(=O)O)cn1c23 (centres undefined) [OFLOXACIN] | 2.13 µM (≈ 0.77 µg/mL) | > 155 µM | – | – | – |
| CO[C@H]1/C=C/O[C@@]2(C)Oc3c(C)c(O)c4c(O)c(c(/C=N/N5CCN(C)CC5)c(O)c4c3C2=O)NC(=O)/C(C)=C\C=C\[C@H](C)[C@H](O)[C@@H](C)[C@@H](O)[C@@H](C)[C@H](OC(C)=O)[C@@H]1C [RIFAMPIN] | 0.12 µM (≈ 0.0988 µg/mL) | > 75.9 µM | – | – | – |
